Reference: ChEMBL document CHEMBL1152244, “Proteochemometrics analysis of substrate interactions with dengue virus NS3 proteases” (Bioorg Med Chem, 2008)
Non-standard residues stand in square brackets, D forms with d. Residues, ends and D or L forms follow the SMILES beside them. Tyr(3-NO2) = N[C@@H](Cc1ccc(O)c([N+](=O)[O-])c1)C(=O)O; 2Abz = Nc1ccccc1C(=O)O

Columns and labels:
dengue virus type 1 = test: Activity of dengue virus 1 recombinant NS3 protease expressed in Escherichia coli C41(DE3) by fluorogenic assay
How it was run: (§1)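 NS2B(H)-NS3pro from inclusion bodies, Ni-chelate and gel filtration purified under 8 M urea, refolded by dialysis. Internally quenched Abz–RRRR-XXXX–nY–NH2 peptides, 1–100 µM (12 points), enzyme 150–200 nM, 50 mM Tris–HCl pH 9.0, 20% glycerol, 37 °C. Cleavage read as fluorescence, ex 320/em 420 nm. Initial rates fitted to give Km and kcat, averaged over ≥3 independent measurements.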

dengue virus type 2 = test: Activity of dengue virus 2 recombinant NS3 protease expressed in Escherichia coli C41(DE3) by fluorogenic assay; how it was run: as §1
dengue virus type 3 = test: Activity of dengue virus 3 recombinant NS3 protease expressed in Escherichia coli C41(DE3) by fluorogenic assay; how it was run: as §1
dengue virus type 4 = test: Activity of dengue virus 4 recombinant NS3 protease expressed in Escherichia coli C41(DE3) by fluorogenic assay; how it was run: as §1

| SMILES | Km (dengue virus type 1) | kcat (dengue virus type 1) | Km (dengue virus type 2) | kcat (dengue virus type 2) | Km (dengue virus type 3) | kcat (dengue virus type 3) | Km (dengue virus type 4) | kcat (dengue virus type 4) |
| --- | --- | --- | --- | --- | --- | --- | --- | --- |
| NC(=O)[C@H](Cc1ccc(O)c([N+](=O)[O-])c1)NC(=O)[C@H](Cc1cnc[nH]1)NC(=O)[C@H](CS)NC(=O)CNC(=O)[C@H](CC(=O)O)NC(=O)c1ccccc1N (H-[2Abz]DGCH[Tyr(3-NO2)]-NH2) | 22.9 µM | 0.0128 s⁻¹ | 7.02 µM | 0.0015 s⁻¹ | 20.8 µM | 0.00283 s⁻¹ | 9.05 µM | 0.00783 s⁻¹ |
| NC(=O)[C@H](Cc1ccc(O)c([N+](=O)[O-])c1)NC(=O)[C@H](CC(=O)O)NC(=O)[C@H](CO)NC(=O)[C@H](Cc1c[nH]c2ccccc12)NC(=O)[C@H](Cc1cnc[nH]1)NC(=O)c1ccccc1N (H-[2Abz]HWSD[Tyr(3-NO2)]-NH2) | 17.2 µM | 0.0025 s⁻¹ | 14.9 µM | 0.00117 s⁻¹ |  |  | 9.76 µM | 0.0108 s⁻¹ |
| C[C@@H](O)[C@H](NC(=O)[C@H](CO)NC(=O)[C@H](CC(=O)O)NC(=O)c1ccccc1N)C(=O)N[C@@H](CS)C(=O)N[C@@H](Cc1ccc(O)c([N+](=O)[O-])c1)C(N)=O (H-[2Abz]DSTC[Tyr(3-NO2)]-NH2) | 15.2 µM | 0.00767 s⁻¹ | 12.8 µM | 0.00117 s⁻¹ | 11.1 µM | 0.00333 s⁻¹ | 23.1 µM | 0.014 s⁻¹ |
| NC(=O)C[C@H](NC(=O)c1ccccc1N)C(=O)N1CCC[C@H]1C(=O)N[C@@H](CO)C(=O)N[C@@H](Cc1cnc[nH]1)C(=O)N[C@@H](Cc1ccc(O)c([N+](=O)[O-])c1)C(N)=O (H-[2Abz]NPSH[Tyr(3-NO2)]-NH2) | 13.4 µM | 0.00617 s⁻¹ | 5.18 µM | 0.00133 s⁻¹ | 26.9 µM | 0.00183 s⁻¹ | 21.5 µM | 0.0225 s⁻¹ |
| NC(=O)C[C@H](NC(=O)[C@H](Cc1cnc[nH]1)NC(=O)c1ccccc1N)C(=O)N[C@@H](CS)C(=O)N[C@@H](CS)C(=O)N[C@@H](Cc1ccc(O)c([N+](=O)[O-])c1)C(N)=O (H-[2Abz]HNCC[Tyr(3-NO2)]-NH2) |  |  | 8.81 µM | 0.00233 s⁻¹ | 10 µM | 0.00283 s⁻¹ | 3.28 µM | 0.0157 s⁻¹ |
| C[C@H](NC(=O)c1ccccc1N)C(=O)NCC(=O)N1CCC[C@H]1C(=O)N[C@@H](CC(N)=O)C(=O)N[C@@H](Cc1ccc(O)c([N+](=O)[O-])c1)C(N)=O (H-[2Abz]AGPN[Tyr(3-NO2)]-NH2) | 12.6 µM | 0.0257 s⁻¹ | 4.18 µM | 0.00683 s⁻¹ | 10.8 µM | 0.0103 s⁻¹ | 19.2 µM | 0.0745 s⁻¹ |
| C[C@H](NC(=O)c1ccccc1N)C(=O)N1CCC[C@H]1C(=O)N[C@@H](CS)C(=O)N[C@@H](CC(N)=O)C(=O)N[C@@H](Cc1ccc(O)c([N+](=O)[O-])c1)C(N)=O (H-[2Abz]APCN[Tyr(3-NO2)]-NH2) | 11.4 µM | 0.0397 s⁻¹ | 5.41 µM | 0.004 s⁻¹ | 3.87 µM | 0.0112 s⁻¹ | 4.94 µM | 0.0477 s⁻¹ |
| C[C@H](NC(=O)CNC(=O)[C@H](C)NC(=O)[C@H](CO)NC(=O)c1ccccc1N)C(=O)N[C@@H](Cc1ccc(O)c([N+](=O)[O-])c1)C(N)=O (H-[2Abz]SAGA[Tyr(3-NO2)]-NH2) | 23.3 µM | 0.227 s⁻¹ | 3.06 µM | 0.027 s⁻¹ |  |  | 10.5 µM | 0.222 s⁻¹ |
| CC(C)C[C@H](NC(=O)[C@H](Cc1cnc[nH]1)NC(=O)c1ccccc1N)C(=O)N[C@H](C(=O)N[C@@H](Cc1cnc[nH]1)C(=O)N[C@@H](Cc1ccc(O)c([N+](=O)[O-])c1)C(N)=O)C(C)C (H-[2Abz]HLVH[Tyr(3-NO2)]-NH2) | 8.83 µM | 0.00617 s⁻¹ | 14.1 µM | 0.00233 s⁻¹ |  |  | 16.3 µM | 0.018 s⁻¹ |
| CC(C)[C@H](NC(=O)[C@H](CC(=O)O)NC(=O)[C@H](CC(N)=O)NC(=O)c1ccccc1N)C(=O)N[C@@H](CC(=O)O)C(=O)N[C@@H](Cc1ccc(O)c([N+](=O)[O-])c1)C(N)=O (H-[2Abz]NDVD[Tyr(3-NO2)]-NH2) | 106 µM | 0.006 s⁻¹ | 43.2 µM | 0.00167 s⁻¹ |  |  | 85.9 µM | 0.0253 s⁻¹ |
| C[C@H](NC(=O)c1ccccc1N)C(=O)N1CCC[C@H]1C(=O)NCC(=O)N[C@@H](CC(=O)O)C(=O)N[C@@H](Cc1ccc(O)c([N+](=O)[O-])c1)C(N)=O (H-[2Abz]APGD[Tyr(3-NO2)]-NH2) |  |  | 19.6 µM | 0.000667 s⁻¹ |  |  | 89 µM | 0.0103 s⁻¹ |
| NC(=O)[C@H](Cc1ccc(O)c([N+](=O)[O-])c1)NC(=O)[C@H](CS)NC(=O)CNC(=O)[C@H](Cc1c[nH]c2ccccc12)NC(=O)[C@H](CO)NC(=O)c1ccccc1N (H-[2Abz]SWGC[Tyr(3-NO2)]-NH2) |  |  | 2.87 µM | 0.0065 s⁻¹ |  |  | 4.79 µM | 0.0398 s⁻¹ |
